According to ChEMBL document CHEMBL1145853, “Design, synthesis, and biological evaluation of cytotoxic 11-alkenylindenoisoquinoline topoisomerase I inhibitors and indenoisoquinoline-camptothecin hybrids” (2003):

What was measured:
Cancer cell lines = experiment: Mean graph midpoint for growth inhibition of all human cancer cell lines; format: functional
[1] = biological target: T1, DNA topoisomerase 1 (Homo sapiens) (UniProt P11387); experiment: Activity to produce DNA topoisomerase I-mediated DNA cleavage at concentration up to 10 uM
T1 sequence (whole entry): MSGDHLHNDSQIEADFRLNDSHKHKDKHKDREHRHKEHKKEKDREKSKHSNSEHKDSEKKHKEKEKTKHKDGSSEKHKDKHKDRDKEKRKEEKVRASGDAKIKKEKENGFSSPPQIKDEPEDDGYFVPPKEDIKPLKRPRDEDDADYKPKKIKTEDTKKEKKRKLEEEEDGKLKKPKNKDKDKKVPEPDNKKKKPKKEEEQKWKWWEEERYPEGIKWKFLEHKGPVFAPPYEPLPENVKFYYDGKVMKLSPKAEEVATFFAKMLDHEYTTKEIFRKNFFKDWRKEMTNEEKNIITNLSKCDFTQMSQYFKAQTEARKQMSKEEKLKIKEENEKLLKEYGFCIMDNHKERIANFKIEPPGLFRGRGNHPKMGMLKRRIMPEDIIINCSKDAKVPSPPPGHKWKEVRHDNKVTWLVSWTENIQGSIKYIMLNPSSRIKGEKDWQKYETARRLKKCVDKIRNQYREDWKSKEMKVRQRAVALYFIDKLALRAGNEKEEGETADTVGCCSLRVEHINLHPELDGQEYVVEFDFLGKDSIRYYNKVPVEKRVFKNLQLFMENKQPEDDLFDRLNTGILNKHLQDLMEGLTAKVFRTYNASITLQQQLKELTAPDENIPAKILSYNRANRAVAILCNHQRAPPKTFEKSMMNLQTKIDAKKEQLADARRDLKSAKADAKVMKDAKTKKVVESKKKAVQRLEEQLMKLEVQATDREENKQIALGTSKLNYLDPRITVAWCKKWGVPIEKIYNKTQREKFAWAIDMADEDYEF
Outline: (§1)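 Human recombinant top1, purified from baculovirus, was incubated for 30 min at 22 °C with the drug at up to 10 μM. The substrate was a 161 bp PvuII/HindIII fragment of pBluescript SK(-), 3'-end-labeled at the HindIII site by Klenow fill-in with [α-32P]dGTP, about 50 000 dpm per reaction. Reactions were stopped with SDS (0.5% final) and run on denaturing 16% polyacrylamide/7 M urea gels. Cleavage was scored semiquantitatively.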

SF-539 = experiment: Cytotoxic concentration against human CNS SF-539 cell line growth inhibition; format: functional
DU-145 = experiment: Cytotoxic concentration against human prostate DU-145 cell line growth inhibition; format: functional
HOP-62 = experiment: Cytotoxic concentration against human lung HOP-62 cell line growth inhibition; format: functional
HCT-116 = experiment: Cytotoxic concentration against human colon HCT116 cell line growth inhibition; format: functional
OVCAR-3 = experiment: Cytotoxic concentration against human ovarian OVCAR-3 cell line growth inhibition; format: functional
SN12C = experiment: Cytotoxic concentration against human renal SN12C cell line growth inhibition; format: functional
UACC-62 = experiment: Cytotoxic concentration against human melanoma UACC-62 cell line growth inhibition; format: functional
MDA-MB-435 = experiment: Cytotoxic concentration against human breast MDA-MB-435 cell line growth inhibition; format: functional
[2] = biological target: T1, DNA topoisomerase 1 (Homo sapiens); experiment: Activity to produce DNA topoisomerase I-mediated DNA cleavage at concentration up to 10 uM; +, indicates weak activity; outline: as §1
[3] = biological target: T1, DNA topoisomerase 1 (Homo sapiens); experiment: Activity to produce DNA topoisomerase I-mediated DNA cleavage at concentration up to 10 uM; +++, greater activity than the parent compound 2; outline: as §1

SMILES | Activity [1] | Activity [2] | Activity [3] | MGM (Cancer cell lines) | GI50 (SF-539) | GI50 (DU-145) | GI50 (HOP-62) | GI50 (HCT-116) | GI50 (OVCAR-3) | GI50 (SN12C) | GI50 (UACC-62) | GI50 (MDA-MB-435)
COc1cc2c3c(n(C)c(=O)c2cc1OC)-c1cc2c(cc1/C3=C/CCCCCBr)OCO2 | – | – | – | 7.8 µM | – | – | – | – | – | – | – | –
COc1cc2c3c(n(C)c(=O)c2cc1OC)-c1cc2c(cc1/C3=C\CCCBr)OCO2 | 0 | – | – | – | 30 µM | 67.8 µM | 19.4 µM | 37.8 µM | 58.1 µM | > 100 µM | 11.4 µM | > 100 µM
COc1cc2c3c(n(C)c(=O)c2cc1OC)-c1cc2c(cc1/C3=C\CCCCBr)OCO2 | – | – | – | – | – | – | – | – | > 100 µM | > 100 µM | > 100 µM | > 100 µM
O=c1c2ccccc2cc2n1Cc1cc3ccccc3nc1-2 [ROSETTACIN] | – | – | – | – | 66.7 µM | > 100 µM | 68.2 µM | 32.7 µM | 39.8 µM | > 100 µM | 97.2 µM | 41.8 µM
COc1cc2c3c(n(C)c(=O)c2cc1OC)-c1cc2c(cc1C3=O)OCO2 | – | – | – | 20 µM | 41 µM | 37 µM | 1.3 µM | 35 µM | – | 68 µM | 4.2 µM | 96 µM

The next lines start with results.

Activity [1] | Activity [2] | Activity [3] | SMILES | MGM (Cancer cell lines) | GI50 (SF-539) | GI50 (DU-145) | GI50 (HOP-62) | GI50 (HCT-116) | GI50 (OVCAR-3) | GI50 (SN12C) | GI50 (UACC-62) | GI50 (MDA-MB-435)
– | indicates weak activity | – | COc1cc2cc3n(c(=O)c2cc1OC)Cc1cc2ccccc2nc1-3 [DIMETHOXYAROMATHECIN] | – | > 100 µM | > 100 µM | > 100 µM | 57.3 µM | > 100 µM | > 100 µM | > 100 µM | > 100 µM
0 | – | – | COc1cc2c3c(n(C)c(=O)c2cc1OC)-c1cc2c(cc1/C3=C/CCCI)OCO2 | – | 4.3 µM | 28.7 µM | 27.6 µM | 0.56 µM | 22.8 µM | 8.8 µM | 3.5 µM | 5.2 µM
– | Weak activity | – | COc1cc2c3c(n(C)c(=O)c2cc1OC)-c1cc2c(cc1/C3=C\CCCCl)OCO2 | – | – | – | – | – | – | > 100 µM | – | > 100 µM
– | – | greater activity than compound 2 | COc1cc2c3c(n(C)c(=O)c2cc1OC)-c1cc2c(cc1/C3=C/CCN)OCO2 | 0.34 µM | 0.42 µM | 0.37 µM | 0.071 µM | 0.028 µM | 0.56 µM | 0.58 µM | 0.2 µM | 1.8 µM
